Screening data as filed in PubChem BioAssay.
The list is not random: actives were taken first. Their share in the collection is about 1.5%.
OXTR ag = agonists of human oxytocin receptor. 0.32% of 320,000 active. AID 2435. P30559. CHO-OTR cells, Fluo-8 calcium fluorescence; normalized: DMSO 0%, oxytocin 100%. activation, % at 3 µM;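 active means activation above the mean of all tested compounds plus 3 SD, cutoff set per screening run, cut at about 20% in these data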;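 further: peak over basal fluorescence ratio from a 100 s FLIPR kinetic read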
CHRM4 antagonist = antagonists of human muscarinic M4 receptor (CHRM4) | 0.73% of 360,000 active | AID 624125 | CHO-hM4 cells, ACh EC80, Fluo-8 calcium fluorescence | inhibition, % at 3 µM;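 active means inhibition above its plate's cutoff, the mean inhibition of sample wells plus 3 SD, cut at about 27% in these data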;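 further: 0% = acetylcholine EC80 with DMSO and 100% = DMSO without agonist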
OXTR potentiate = potentiates the human oxytocin receptor response. CHO-OTR cells, Fluo-8 calcium fluorescence, potentiator mode; 0% = oxytocin EC15, 100% = EC100. activation, % at 3 µM. 0.061% of 320,000 active;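 active means activation above that plate's cutoff, the mean activation of tested compounds plus 3 SD, cut at about 6.6% in these data, passing the limit was not always enough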;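 further: 100% uses oxytocin at 75 nM as the full agonist control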
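Assay system: CHO-OTR cells, human receptor / Also added: oxytocin at about EC15, sub-maximal agonist stimulus / Dosing: single dose, 3.0 µM nominal final compound concentration / Incubation: 6 min pre-incubation, 100 s read / Technique: Fluo-8 calcium dye fluorescence / Read-out: % activation vs EC15 and EC100 oxytocin / Benchmarks: EC15 oxytocin low, 75 nM oxytocin high / Replicates: singlicate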
V1aR counter = activates human V1a receptor in oxytocin agonist counter-screen | P37288 | CHO-V1R cells, Fluo-8 calcium fluorescence, agonist mode; 0% DMSO, 100% 3 nM vasopressin | activation, % at 3 µM | 0.25% of 320,000 active;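 active means activation above the mean activation of all tested compounds plus 3 SD, per screening run, cut at about 20% in these data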;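 further: signal is peak over basal fluorescence ratio across a 100 second FLIPR read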
Target sequence (P37288 whole entry, looked up): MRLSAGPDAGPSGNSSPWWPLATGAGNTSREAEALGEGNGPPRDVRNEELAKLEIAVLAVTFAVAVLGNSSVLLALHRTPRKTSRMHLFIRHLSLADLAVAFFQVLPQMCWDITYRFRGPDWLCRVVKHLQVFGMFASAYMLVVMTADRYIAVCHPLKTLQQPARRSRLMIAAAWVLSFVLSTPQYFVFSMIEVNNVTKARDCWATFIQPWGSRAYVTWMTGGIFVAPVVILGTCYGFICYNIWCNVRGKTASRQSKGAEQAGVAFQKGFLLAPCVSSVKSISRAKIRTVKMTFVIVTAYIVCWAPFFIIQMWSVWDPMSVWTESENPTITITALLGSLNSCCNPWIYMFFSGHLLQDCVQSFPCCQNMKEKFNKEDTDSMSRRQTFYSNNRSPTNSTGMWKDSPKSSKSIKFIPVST
M4 ag = agonists of human muscarinic M4 receptor (CHRM4); AID 624127; 0.14% of 360,000 active; activation, % at 3 µM; P08173; CHO-K1 hM4/Gqi5, Fluo-8 calcium fluorescence; vehicle 0%, full acetylcholine response 100%;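 active means activation above the run mean over all test wells plus 3 SD, cut at about 32% in these data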;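 further: peak over basal fluorescence ratio per well then scaled between controls; 0% = DMSO wells and 100% = acetylcholine at EC100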
CHRM4 PAM = potentiates acetylcholine response at human M4 receptor. P08173. CHO-K1 hM4/Gqi5, Fluo-8 calcium fluorescence, ACh EC20; 0% = ACh EC20, 100% = maximal ACh. activation, % at 3 µM. 0.4% of 360,000 active. AID 624126;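 active means activation above its plate's cutoff, the mean activation of sample wells plus 3 SD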
Starred values were filed as active, the others as inactive.

CC[C@H](C)[C@H](NC(=O)[C@H](Cc1ccc(O)cc1)NC(=O)[C@@H](N)C(C)C)C(=O)N[C@@H](Cc1cnc[nH]1)C(=O)N1CCC[C@H]1C(=O)N[C@@H](Cc1ccccc1)C(=O)O was read as OXTR ag 71.7*, CHRM4 antagonist 3.9, OXTR potentiate -24.6, V1aR counter 25.1*, M4 ag 9.7 and CHRM4 PAM -0.5.
CCCN(C#N)c1nc(NCC)nc(NC(C)C)n1 was read as OXTR ag -0.6, CHRM4 antagonist -1.6, OXTR potentiate -7.0, V1aR counter -0.7, M4 ag -0.5 and CHRM4 PAM 10.2.
For O=C(c1cc(COc2cccc3cccnc23)on1)N1CCC[C@H]1CO the results were CHRM4 antagonist 6.2, M4 ag 1.5 and CHRM4 PAM -2.1.
`CSc1ccc(CCNC(=O)Cn2ncc3c([nH]c4ccccc43)c2=O)cc1` gave OXTR ag -0.6, CHRM4 antagonist 16.5, OXTR potentiate -6.5, V1aR counter 0.3, M4 ag 2.2 and CHRM4 PAM 15.4*.
For Cc1nc(C)c(C(=O)Nc2cccc(F)c2)s1 the results were OXTR ag 0.3, CHRM4 antagonist -7.2, OXTR potentiate -6.0, V1aR counter 1.2, M4 ag 2.9 and CHRM4 PAM 3.7.
Screening CCCn1c(C)nnc1SCC(=O)NC1CCCCC1 returned OXTR ag 1.3, CHRM4 antagonist -0.5, OXTR potentiate -0.7, V1aR counter 1.4, M4 ag 0.7 and CHRM4 PAM 1.2.
`CN1C[C@@H]2[C@@H]3C(=O)N(Cc4ccccc4)C(=O)[C@@H]3[C@](C)(C1=O)N2C(=O)c1ccc(Br)cc1` gave CHRM4 antagonist 6.5, M4 ag 1.7 and CHRM4 PAM 4.6.
O=C(/C=C/c1ccccc1Cl)NCCN1CCOCC1 was read as OXTR ag 0.4, CHRM4 antagonist -16.5, OXTR potentiate -3.1, V1aR counter 0.2, M4 ag 0.1 and CHRM4 PAM 6.0.
Screening CCN(CC(=O)Nc1c(F)cccc1F)C(=O)c1ccc(-n2cncn2)c([N+](=O)[O-])c1 returned OXTR ag -0.2, CHRM4 antagonist 34.6*, OXTR potentiate -6.7, V1aR counter 0.3, M4 ag -0.2 and CHRM4 PAM -6.0.
`Oc1ccc(-c2[nH]ncc2-c2cnn(-c3ccccc3)c2)c(O)c1` gave OXTR ag 0.2, CHRM4 antagonist -0.2, OXTR potentiate -17.2, V1aR counter 3.8, M4 ag 1.2 and CHRM4 PAM 1.1.
Screening O=C(c1cccc(NS(=O)(=O)c2ccc(F)c(F)c2)c1)N1CCN(C(c2ccccc2)c2ccccc2)CC1 returned OXTR ag -1.8, CHRM4 antagonist -8.7, OXTR potentiate -9.4, V1aR counter -0.4, M4 ag 1.9 and CHRM4 PAM 31.0*.
CCCNC(=O)C[C@@H]1CC[C@H]2NC[C@H](O)COC[C@@H]2O1 was read as CHRM4 antagonist -6.2, M4 ag -0.1 and CHRM4 PAM 2.8.
`CCOC(=O)c1cn(Cc2ccccc2)c(C(=O)OC(C)(C)C)c1O` gave OXTR ag 51.7*, CHRM4 antagonist 15.2, OXTR potentiate -18.6, V1aR counter 28.0*, M4 ag 80.9* and CHRM4 PAM -15.1.
For CC1(C(=O)NS(=O)(=O)c2ccc3c(c2)CCO3)CCN1C(=O)c1ccccc1CCc1ccccc1 (stereo unspecified) the results were CHRM4 antagonist -0.2, M4 ag 0.2 and CHRM4 PAM 3.7.
CC(Oc1ccccc1)C(=O)Nc1ccc(C(N)=O)cc1 (stereo unspecified) was read as OXTR ag 0.4, CHRM4 antagonist 3.7, OXTR potentiate -4.9, V1aR counter 0.4, M4 ag 3.8 and CHRM4 PAM 9.4.
For CN(c1ccccc1)S(=O)(=O)c1ccc(NC(=O)c2nc(S(C)(=O)=O)ncc2Cl)cc1 the results were OXTR ag 2.2, CHRM4 antagonist 78.2*, OXTR potentiate -8.5, V1aR counter 2.9, M4 ag 20.7 and CHRM4 PAM -13.8.
For O=C1NC[C@@H](CCCCN2C[C@H](Cc3ccccc3)N(CC3CCCCC3)C(=O)C2=O)N(Cc2ccccc2)C1=O the results were CHRM4 antagonist -8.2, M4 ag 26.1 and CHRM4 PAM 0.6.
For COc1ccc(-c2coc3c(C(=O)NCc4ccc(OC)c(OC)c4)cccc23)c(C)c1 the results were CHRM4 antagonist 37.3*, M4 ag 15.8 and CHRM4 PAM -9.8.
